Our source for the Activity and inhibition in vivo values is ChEMBL document CHEMBL3227926, “2-Mercaptoacetamidines as gastric antisecretory agents” (J Med Chem, 1979).

Data set [1] concerns Canis familiaris. Kind of data set: Toxicity in beagle dog assessed as emesis administered directly into stomach via gastric cannula. The following applies: in vivo, other. The class given is organism-based, Canis lupus familiaris.
Data set [2] has as its system Canis familiaris. Kind of data set: Toxicity in beagle dog assessed as tachycardia administered directly into stomach via gastric cannula. The following applies: in vivo, other. Type of data set: organism-based, Canis lupus familiaris.
For data set [3], the system named is Canis familiaris. The data set can be described thus: Inhibition of gastrin tetrapeptide-induced gastric secretion in beagle dog at 8 mg/kg administered directly into stomach via gastric cannula measured after 2 hrs of stimulation. Type of data set: functional. The following applies: Canis lupus familiaris. Put shortly:
(§1)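 Conscious female beagles (5-9 kg) with chronic gastric fistula. Dose in 50 mL 1% methylcellulose was put into the stomach via the cannula 1 h before gastrin tetrapeptide 64 µg/kg sc (from 640 µg/mL in 30% Me2SO); controls got vehicle. Juice was collected for 2 h. Volume was measured, titratable acid obtained by titration to pH 7 with 0.01 N NaOH, and total acid taken as volume × concentration.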

The test system of data set [4] is Canis familiaris. The data set can be described thus: Toxicity in beagle dog assessed as gastric bleeding administered directly into stomach via gastric cannula. The following applies: in vivo, other. Type of data set: organism-based, Canis lupus familiaris.
Data set [5] relates to Canis familiaris. The data set can be described thus: Inhibition of gastrin tetrapeptide-induced gastric secretion in beagle dog at 16 mg/kg administered directly into stomach via gastric cannula measured after 2 hrs of stimulation. The class given is functional. The following applies: Canis lupus familiaris. Put shortly:
as §1

As usually defined, the inhibition in vivo is the drop in the measured response relative to a control, in per cent. Low values mean a response near the control, high ones a response far below the control. For `Cl.N=C(CS)NC12CC3CC(CC(C3)C1)C2`, the Activity result with Canis familiaris [1], in the data set with Canis familiaris [2] and with Canis familiaris [4] was “Toxic” in each case. This molecule also had an inhibition in vivo at 8 mg/kg with Canis familiaris [3] of 61%. Also, the inhibition in vivo at 16 mg/kg in the data set with Canis familiaris [5] was 86%.
Turning to `Cl.N=C(CS)NC1C2CC3CC(C2)CC1C3` (configuration not stated), the Activity result in the data set on Canis familiaris [1], with Canis familiaris [2] and in the data set with Canis familiaris [4] was “Toxic” in each case. For the same molecule, the inhibition in vivo at 16 mg/kg with Canis familiaris [5] turned out to be 85%.
In the case of `Cl.N=C(CS)NCC1C2CC3CC(C2)CC1C3` (configuration not stated), the Activity entry with Canis familiaris [1], in the data set with Canis familiaris [2] and with Canis familiaris [4] was “Toxic” throughout. The same molecule had an inhibition in vivo at 8 mg/kg in the data set with Canis familiaris [3] of 67%.
In the case of `Cl.N=C(CS)NCCCCCC12CC3CC(CC(C3)C1)C2`, the Activity result in the data set on Canis familiaris [1], with Canis familiaris [2] and in the data set with Canis familiaris [4] was “Toxic” throughout. In the data set on Canis familiaris [3], this molecule came in with an inhibition in vivo at 8 mg/kg of 9%.
Consider `Cl.N=C(N)CS`, for which the Activity result in the data set on Canis familiaris [1], in the data set with Canis familiaris [2] and in the data set on Canis familiaris [4] was “Toxic” each time. In addition, the inhibition in vivo at 8 mg/kg in the data set on Canis familiaris [3] worked out at 89%.
Take `CC(C)NC(=N)CS.Cl`: the Activity result in the data set with Canis familiaris [1], in the data set on Canis familiaris [2] and in the data set on Canis familiaris [4] was “Toxic” in each case. In the data set with Canis familiaris [3], this molecule had an inhibition in vivo at 8 mg/kg of 58%.
Take `Cl.N=C(CS)NCC1CCCCC1`: the Activity entry with Canis familiaris [1], with Canis familiaris [2] and with Canis familiaris [4] was “Toxic” in each case. The same molecule gave an inhibition in vivo at 8 mg/kg with Canis familiaris [3] of 86%.
As to `Cl.N=C(CS)NCC1CC2C3CCC(C3)C2C1` (configuration not stated), the Activity entry with Canis familiaris [1], with Canis familiaris [2] and in the data set on Canis familiaris [4] was “Toxic” in each case. This molecule showed an inhibition in vivo at 8 mg/kg with Canis familiaris [3] of 70%.
As to `Cl.N=C(CS)NCC12CCC(C(=O)O)(CC1)CC2`, the Activity result with Canis familiaris [1], with Canis familiaris [2] and in the data set with Canis familiaris [4] was “Toxic” each time. This molecule had an inhibition in vivo at 8 mg/kg with Canis familiaris [3] of 0%.
As to `Cl.N=C(CS)NCc1ccncc1`, the Activity result with Canis familiaris [1], in the data set with Canis familiaris [2] and with Canis familiaris [4] was “Toxic” throughout. Further, the inhibition in vivo at 8 mg/kg in the data set on Canis familiaris [3] was found to be 85%.
As to `Cl.N=C(CS)NCc1ccccn1`, the Activity result with Canis familiaris [1], in the data set on Canis familiaris [2] and with Canis familiaris [4] was “Toxic” throughout. In the data set with Canis familiaris [3], this molecule displayed an inhibition in vivo at 8 mg/kg of 82%.
Turning to `Cl.N=C(CS)NC/C=C/c1ccccc1`, the Activity entry in the data set with Canis familiaris [1], in the data set with Canis familiaris [2] and with Canis familiaris [4] was “Toxic” each time. In the data set with Canis familiaris [3], testing at 8 mg/kg gave an inhibition in vivo of 53%.
In the case of `Cl.N=C(CS)NC(c1ccccc1)c1ccccc1`, the Activity entry in the data set with Canis familiaris [1], in the data set with Canis familiaris [2] and in the data set on Canis familiaris [4] was “Toxic” in each case. In the data set with Canis familiaris [5], this molecule came in with an inhibition in vivo at 16 mg/kg of 82%.
For `Cl.N=C(CS)NC(c1ccccc1)c1ccc(Cl)cc1` (configuration not stated), the Activity entry in the data set with Canis familiaris [1], with Canis familiaris [2] and in the data set with Canis familiaris [4] was “Toxic” throughout. For the same molecule, at 16 mg/kg the inhibition in vivo in the data set with Canis familiaris [5] was 87%.
`Cl.N=C(CS)NC(Cc1ccccc1)c1ccccc1` (configuration not stated): the Activity result with Canis familiaris [1], in the data set with Canis familiaris [2] and in the data set on Canis familiaris [4] was “Toxic” throughout. At 16 mg/kg the inhibition in vivo with Canis familiaris [5] was 84%.
Regarding `Cl.N=C(CS)NC1Cc2ccccc2C1`, the Activity result with Canis familiaris [1], in the data set on Canis familiaris [2] and in the data set with Canis familiaris [4] was “Toxic” each time. Moreover, in the data set on Canis familiaris [5], the inhibition in vivo at 16 mg/kg worked out at 100%.
Regarding `Cl.N=C(CS)NC1c2ccccc2-c2ccccc21`, the Activity entry in the data set on Canis familiaris [1], in the data set with Canis familiaris [2] and with Canis familiaris [4] was “Toxic” throughout. This molecule also had an inhibition in vivo at 16 mg/kg in the data set on Canis familiaris [5] of 0%.
As for `Cl.N=C(CS)Nc1ccccc1`, the Activity result with Canis familiaris [1], in the data set with Canis familiaris [2] and with Canis familiaris [4] was “Toxic” throughout. This molecule also came in with an inhibition in vivo at 16 mg/kg in the data set on Canis familiaris [5] of 0%.
With `Cl.N=C(CS)Nc1cccc2ccccc12`, the Activity result in the data set with Canis familiaris [1], with Canis familiaris [2] and in the data set on Canis familiaris [4] was “Toxic” in each case. This molecule also registered an inhibition in vivo at 16 mg/kg in the data set on Canis familiaris [5] of 64%.
With `Cl.N=C(CS)Nc1cccc2c1CCCC2`, the Activity result in the data set with Canis familiaris [1], with Canis familiaris [2] and in the data set with Canis familiaris [4] was “Toxic” throughout. For the same molecule, testing at 16 mg/kg in the data set with Canis familiaris [5] gave an inhibition in vivo of 14%.
Regarding `CN(Cc1ccccc1)C(=N)CS.Cl`, the Activity result in the data set with Canis familiaris [1], in the data set on Canis familiaris [2] and with Canis familiaris [4] was “Toxic” each time. In the data set with Canis familiaris [5], this molecule displayed an inhibition in vivo at 16 mg/kg of 0%.
With `Cl.N=C(CS)N1CC2CCC(CC2)C1`, the Activity entry in the data set with Canis familiaris [1], in the data set with Canis familiaris [2] and in the data set with Canis familiaris [4] was “Toxic” throughout. The same molecule registered an inhibition in vivo at 16 mg/kg with Canis familiaris [5] of 92%.
For `O=C(CS)NCc1ccccc1`, the Activity entry with Canis familiaris [1], with Canis familiaris [2] and in the data set on Canis familiaris [4] was “Toxic” each time. Also, in the data set on Canis familiaris [3], 8 mg/kg produced 0% inhibition in vivo.
Consider `O=C(CS)NC1CCCCC1`, for which the Activity entry in the data set with Canis familiaris [1], in the data set on Canis familiaris [2] and with Canis familiaris [4] was “Toxic” in each case. This molecule had an inhibition in vivo at 8 mg/kg in the data set on Canis familiaris [3] of 0%.
As to `O=C(CS)NC12CC3CC(CC(C3)C1)C2`, the Activity entry in the data set with Canis familiaris [1], in the data set on Canis familiaris [2] and with Canis familiaris [4] was “Toxic” in each case. Moreover, the inhibition in vivo at 16 mg/kg in the data set with Canis familiaris [5] amounted to 58%.
For `CC(C)(C)CNC(=N)CCCS.Cl`, the Activity entry in the data set on Canis familiaris [1], with Canis familiaris [2] and in the data set with Canis familiaris [4] was “Toxic” each time. Moreover, the inhibition in vivo at 8 mg/kg with Canis familiaris [3] turned out to be 11%.
Turning to `Cl.N=C(CCSSCCC(=N)NCc1ccccc1)NCc1ccccc1`, the Activity result with Canis familiaris [1], in the data set on Canis familiaris [2] and in the data set with Canis familiaris [4] was “Toxic” throughout. Also, in the data set on Canis familiaris [5], the inhibition in vivo at 16 mg/kg is 42%.
With `Cl.N=C(CO)NCc1ccccc1`, the Activity entry in the data set on Canis familiaris [1], with Canis familiaris [2] and with Canis familiaris [4] was “Toxic” each time. The inhibition in vivo at 16 mg/kg with Canis familiaris [5] was determined as 0%.
On to `CC(=N)NCc1ccccc1.Cl`, for which the Activity result with Canis familiaris [1], with Canis familiaris [2] and in the data set with Canis familiaris [4] was “Toxic” each time. In the data set with Canis familiaris [5], 16 mg/kg produced 19% inhibition in vivo.
With `CC(=N)NC1CCCCC1`, the Activity entry in the data set on Canis familiaris [1], in the data set on Canis familiaris [2] and in the data set on Canis familiaris [4] was “Toxic” in each case. In the data set with Canis familiaris [5], this molecule displayed an inhibition in vivo at 16 mg/kg of 0%.
For `Cl.N=C(CS)N[C@@H]1C[C@H]2CC[C@H]1C2` (relative stereo), the Activity result in the data set on Canis familiaris [1], with Canis familiaris [2] and with Canis familiaris [4] was “Toxic” in each case. Also, in the data set on Canis familiaris [3], the inhibition in vivo at 8 mg/kg was found to be 94%.
Consider `CSCC(=N)NC[C@@H]1C[C@H]2CC[C@H]1C2` (relative stereo), for which the Activity result in the data set on Canis familiaris [1], in the data set on Canis familiaris [2] and in the data set on Canis familiaris [4] was “Toxic” each time. In the data set with Canis familiaris [3], testing at 8 mg/kg gave an inhibition in vivo of 35%.
For the molecule `Cl.N=C(CS)NC[C@@H]1C[C@H]2CC[C@H]1C2` (relative stereo; 15), the Activity result in the data set with Canis familiaris [1], in the data set with Canis familiaris [2] and in the data set with Canis familiaris [4] was “Toxic” throughout.
